Compound activity from PubChem BioAssay.
Hits are enriched below; roughly 8.2% of the tested compounds scored in any of these assays.
M1 ag: activates the M1 muscarinic receptor; 64,000 compounds, 3% hits; B-score at 10 µM; CHO-M1 cells, Fluo-4 calcium fluorescence, agonist mode; active compounds read high;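 active = fluorescence rise, raw or as B-score row- and column-corrected plate score, outside the 99.7% band of its plate's samples, either direction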
M1 antag: antagonists of rat M1 muscarinic receptor. P08482. CHO-M1 cells, Fluo-4 calcium, ACh EC80 antagonist mode; active compounds read low. B-score at 10 µM. 64,000 compounds, 3.4% hits;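 active = calcium fluorescence response, raw or row-and-column corrected B-score, differing from the plate sample mean either way at a set confidence level, mostly lower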
SF-1 act: activators of human nuclear receptor SF-1; AID 522; 65,000 compounds, 1.9% hits; activation, % at 10 µM; Q13285; CHO-K1 Gal4-SF-1 LBD luciferase reporter; % increase over DMSO SF-1-specific signal;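 active = activation above the mean activation of all tested compounds plus 3 SD, cut at about 50% in these data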
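material = CHO-K1 cells with Gal4–hSF-1 LBD chimera plus Gal4-driven luciferase | compound = 10 µM single point, 1% DMSO | incubation = 20 h compound exposure at 37 °C after 1 h cell settling | measured by = SteadyLite luciferase luminescence | evaluation = percent activation relative to DMSO median and mock-transfected background | control set = DMSO negative control and −SF1 background wells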
RORa activator: activators of human nuclear receptor RORA; P35398; CHO-K1 Gal4-RORA LBD luciferase reporter, luminescence; percent increase over mock-subtracted basal signal; activation, % at 10 µM; 65,000 compounds, 1.5% hits;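 active = activation above the mean of all tested compounds plus 3 SD, cut at about 49% in these data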;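 also: 0% = DMSO-treated RORA cells and 100% = added signal equal to DMSO minus mock-transfected cells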
HePTP inhibitor: blocks human HePTP tyrosine phosphatase; recombinant HePTP phosphatase activity, OD absorbance; P35236; inhibition, % at 20 µM; AID 521; 110,000 compounds, 0.64% hits; in the data active = inhibition above about 50%; inconclusive = no clear call, values can overlap the other calls;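 also: plate controls were vehicle for no effect and reference inhibitor for full effect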
D1 allo mod: allosteric modulators of human D1 dopamine receptor; 58,000 compounds, 5.9% hits; P21728; HEK293 D1, CRE-luciferase, dopamine EC30 potentiation; actives deviate in either direction; B-score at 10 µM;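 active = luminescence count or its row- and column-corrected plate score outside the 99.7% band of the plate's sample wells, on either side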
M1 ag confirm: confirmation of rat M1 muscarinic receptor agonists. CHO-M1 cells, Fluo-4 calcium fluorescence, agonist mode; actives lie on both sides. fluorescence change (max-min) at 10 µM. 1,700 compounds, 19% hits. AID 1488. shares compounds with M1 ag;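 active = fluorescence change differs from the solvent-only DMSO control mean at a set confidence level in both duplicate runs; inconclusive = differs from solvent-only control mean in just one of two runs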;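 also: an EC20 dose of acetylcholine follows compound addition during the same imaging run; raw fluorescence intensity difference in instrument units with no normalization to controls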
M4 ag counter: rat M4 muscarinic agonism, M1 counter-screen; shares compounds with M1 ag; CHO M4/Gqi5 cells, Fluo-4 calcium fluorescence, agonist mode; actives lie on both sides; fluorescence change (max-min) at 10 µM; 1,700 compounds, 9% hits; AID 1741;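 active = fluorescence change differing from the plate's solvent-only control wells at 99.7% confidence in both duplicates, whether higher or lower; inconclusive = differs from solvent controls in only one of two duplicates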
Target sequence (P08485 whole entry, looked up): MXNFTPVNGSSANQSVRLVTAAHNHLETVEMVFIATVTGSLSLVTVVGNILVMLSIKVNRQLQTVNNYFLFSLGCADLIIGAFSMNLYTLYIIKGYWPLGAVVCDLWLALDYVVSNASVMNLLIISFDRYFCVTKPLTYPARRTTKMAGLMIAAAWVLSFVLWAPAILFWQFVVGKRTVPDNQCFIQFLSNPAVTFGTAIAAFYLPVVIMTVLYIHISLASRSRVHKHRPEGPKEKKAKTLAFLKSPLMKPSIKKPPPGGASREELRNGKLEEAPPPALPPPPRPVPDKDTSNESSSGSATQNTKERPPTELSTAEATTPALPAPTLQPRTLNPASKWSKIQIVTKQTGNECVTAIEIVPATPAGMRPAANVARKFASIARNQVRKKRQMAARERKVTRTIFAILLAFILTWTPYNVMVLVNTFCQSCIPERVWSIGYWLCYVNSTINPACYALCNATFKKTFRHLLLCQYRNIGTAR
* hit, by the source's call; ? = inconclusive; · = no result given.

SMILES | M1 ag | M1 antag | SF-1 act | RORa activator | HePTP inhibitor | D1 allo mod | M1 ag confirm | M4 ag counter
Cc1csc(SCCn2c(N3CCN(c4ccccc4)CC3)nc3c2c(=O)[nH]c(=O)n3C)n1 | 5.4* | -2.5* | 14 | -4 | -8 | -0.66 | ? | -57
CCCCOC(=O)Cn1c(=O)c2c(nc(Br)n2Cc2ccccc2)n(C)c1=O | 7.5* | -0.009 | 3 | 1 | 1 | -1.3 | -18 | -45
COc1ccc(-c2nnc3n2N=C(c2ccccc2)CS3)cc1OC | -0.48 | 0.58 | -8 | 5 | 3 | 1.6 | · | ·
COc1cc(OC)cc(C(=O)NCCn2ccc3ccccc32)c1 | 0.23 | 0.18 | 25 | -1 | -1 | -0.0078 | · | ·
COC(=O)c1ccc(/C(O)=C(\C#N)c2nc3ccccc3s2)cc1 | 2.7* | -2.4* | 84* | 19 | -12 | 0.016 | 28 | -1.3
Cc1ccc2nc(/C(C#N)=N/O)[nH]c2c1 | 3.6* | 1.2 | 10 | -7 | 11 | 0.022 | ? | -33
Cc1ccc2cccc(SCC(=O)NCc3ccco3)c2n1 | 0.03 | -0.043 | -18 | -4 | 8 | 1.2 | · | ·
COc1ccccc1NC(=O)CN1CCC(n2c(C)nc3cc(F)ccc32)CC1 | -2.6* | -0.09 | 14 | 13 | -2 | 0.6 | ? | -58
O=C1NC(c2ccco2)Nc2sc3c(c21)CCN(Cc1ccccc1)C3 (stereo not drawn) | 17* | -17* | -9 | 20 | 7 | -0.84 | 33 | 21
COc1ccc(-c2nc(=S)[nH][nH]2)cc1 | 0.19 | 0.13 | 13 | 5 | 4 | -0.039 | · | ·
COc1ccc(-c2nc(CN3CCC(C(=O)NC(C)C)CC3)c(C)o2)cc1OC | -0.062 | -0.38 | -13 | -8 | 6 | 0.0015 | · | ·
CCN1CC=C2C(C#N)=C(N)C(C#N)(C#N)[C@H](c3cccc(OC)c3OC)[C@H]2C1 | 271* | -1.8 | -2 | -13 | -3 | -2.1 | 307* | ?
O=c1c2ccccc2nc2n1CCN2Cc1ccc(Cl)cc1 | 5.6* | -1.8 | -20 | -7 | 9 | -2.6 | ? | -59
CCn1c(=O)cc(SCC(=O)N2CCN(c3ccccn3)CC2)c2ccccc21 | 5.9* | -1.9 | -5 | -13 | 4 | · | -29* | -38
CCCCC(=O)Nc1ccc(C(=O)NCc2ccncc2)cc1 | 19* | 1.3 | -4 | 8 | -2 | -1.2 | ? | -49
O=c1cc(CNC2CCCCC2)c2ccccc2[nH]1 | -3* | -0.2 | 9 | -19 | -6 | -0.2 | ? | -48
O=C(C1CCN(S(=O)(=O)c2cccc3nsnc23)CC1)N1CC=C(c2ccccc2)CC1 | 7.5* | -1.3 | -8 | -16 | -6 | 0.29 | -9.8 | -32
CCN=c1scc(-c2ccc3c(c2)NC(=O)CO3)n1N=C1CCCC1 | 1.8 | -0.26 | -47 | 0 | -5 | -1.4 | · | ·
CC(=O)COc1ccc2c(C)cc(=O)oc2c1 | · | · | · | · | 6 | · | · | ·
COc1ccc(OC)c(CC(NC(C)=O)C(=O)NC2CCN(c3nc(C)cc(C)c3C#N)CC2)c1 (stereo not drawn) | -0.24 | 0.66 | -9 | 4 | -6 | · | · | ·
Cc1cccc(OCC(=O)Nc2cc([N+](=O)[O-])ccc2Cl)c1 | · | · | · | · | 3 | · | · | ·
CCOc1cc(-c2ccc(N)c(OCC)c2)ccc1N | 36* | 0.077 | -9 | -10 | -11 | -0.36 | 249* | 211*
CCN=C1SC(C(=O)NCCc2ccccc2)CC(=O)N1CC (stereo not drawn) | 4.8* | -1.2 | -16 | 14 | 6 | 1.2 | ? | -26
N#CC1(c2nc3ccccc3[nH]2)CC1c1ccc2c(c1)OCO2 (stereo not drawn) | 2.9* | 0.29 | 9 | 19 | -5 | -0.93 | -34* | -82
CCOC(=O)Cn1c(=N)n(Cc2ccccc2)c2ccccc21 | 0.41 | -0.35 | 1 | -3 | 6 | -1.1 | · | ·
